The results in this text go back to ChEMBL document CHEMBL1148584, “Effect of polyamine homologation on the transport and biological properties of heterocyclic amidines” (J Med Chem, 2006).

Each structure is given as a SMILES string. pIC50: −log10 of the molar value.

The term pIC50 denotes the IC50 on a negative log10 scale, so that one unit is a factor of ten. The IC50 is the midpoint of a concentration-inhibition curve.

One data set relates to L1210. The experiment in a line: Intracellular level of spermidine in L1210 cells in the presence of DFMO at 10 uM. To be noted: Mus musculus. The class given is functional, cell-based. The method, boiled down: (§1)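 L1210 cells in RPMI 1640/10% FCS with 2 mM aminoguanidine, seeded at 4 × 10⁴ cells/mL. Conjugate, with or without 5 mM DFMO, added at seeding; cells cultured 48 h, washed in cold NaCl, and extracted with 0.2 N HClO₄. Conjugate and free putrescine, spermidine and spermine quantified by ion-pair HPLC (UV 254 nm, fluorescence ex 345/em 455 nm); normalised to protein. Student's t-test, p<0.05.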
As to `NCCCCNCCCNC1=Nc2ccccc2CC1`, the Drug uptake amounted to 3.2 nmol/mg.

The next data set concerns L1210. The experiment in a line: Intracellular level of conjugate in L1210 cells in the absence of DFMO at 10 uM. The class given is functional, cell-based. To be noted: Mus musculus. The method, boiled down: as §1
In turn, `NCCCCNCCCNC1=Nc2ccccc2CC1` yielded a Drug uptake of 4.3 nmol/mg.

In another data set the test system is CHO-MG. The experiment in a line: Cellular uptake in CHO-MG cells at 10 uM. The class given is ADME, cell-based, Cricetulus griseus. As to conditions: chinese hamster. Put shortly:
(§2)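 CHO (RPMI 1640, 10% FCS, 2 mM aminoguanidine) and CHO-MG (plus L-proline) cells seeded at 2 × 10⁵ cells/mL. Conjugate added 24 h after seeding and cells harvested 24 h later, then washed in cold 0.14 M NaCl and sonicated in 0.2 N HClO₄. Supernatant analysed by ion-pair reversed-phase HPLC (n-octanesulfonate), expressed as nmol/mg protein; mean ± SD of three determinations.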
`NCCCCNCCCNC1=Nc2ccccc2CC1`: the Drug uptake was 1.6 nmol/mg.

For the compound `CN(c1ccccc1)C1c2ccccc2N=C(NCCCCN)C1(C)C` (stereo not given), the Drug uptake came to 12 nmol/mg.

A further data set concerns CHO-MG. The experiment in a line: Inhibition of cell growth in CHO-MG cells in the presence of DFMO. As to conditions: Cricetulus griseus. The class given is functional, cell-based. The method, boiled down: (§3)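 L1210 cells seeded at 5 × 10⁴ cells/mL with conjugate added at seeding; CHO/CHO-MG plated at 2 × 10³ cells/mL with conjugate added after overnight (24 h). 5 mM DFMO added together with conjugate; medium contains 2 mM aminoguanidine. After 48 h, growth read by MTT formazan absorbance at 540 nm. IC50 is 50% growth inhibition; mean of three determinations.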
With `NCCCCN` [PUTRESCINE], the negative-log IC50 (pIC50) was less than 4.00.

`NCCCCNCCCN` [SPERMIDINE]: the pIC50 is less than 4.00.

For the compound `NCCCNCCCCNCCCN` [SPERMINE], the negative-log IC50 (pIC50) was less than 4.00.

On to `CN(c1ccccc1)C1c2ccccc2N=C(NCCCCN)C1(C)C` (stereo not given), for which the pIC50 is 4.89.

For the next data set, the target named is Phosphodiesterase 1 (Bos taurus, UniProt Q01061+P14100). The experiment in a line: Inhibition of bovine calmodulin-activated cAMP dependent phosphodiesterase.
Conditions: not given
The class given is protein assay. The method, boiled down:
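Crude bovine heart PDE preparation containing calmodulin and Ca²⁺ (0.2 milliunit). Incubated 20 min at 37 °C with 0.1 mM [8-³H]cAMP and graded drug concentrations in 30 mM Tris-HCl, 3 mM MgSO₄, 0.6 mM AMP. Stopped with ZnSO₄; Ba(OH)₂ precipitated AMP with BaSO₄; supernatant radioactivity counted. IC50 is the concentration giving 50% inhibition.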
The compound `CN(c1ccccc1)C1c2ccccc2N=C(NCCCO)C1(C)C` (stereo not given) displayed an IC50 of more than 500 µM.

`CC1C[C@]2(C)C(NCCCO)=Nc3ccccc3[C@@H]2N(C)c2ccccc21` (stereo not given in full): the half-maximal inhibitory concentration (IC50) is more than 500 µM.

In turn, `NCCCCN` [PUTRESCINE] returned an IC50 of more than 500 µM.

`NCCCCNCCCNC1=Nc2ccccc2CC1`: the IC50 is more than 500 µM.

`NCCCCNCCCN` [SPERMIDINE] displayed a half-maximal inhibitory concentration (IC50) of more than 500 µM.

With `NCCCNCCCCNCCCN` [SPERMINE], the IC50 is more than 500 µM.

In turn, `CN(c1ccccc1)C1c2ccccc2N=C(NCCCCN)C1(C)C` (stereo not given) showed a half-maximal inhibitory concentration (IC50) of 51 µM.

In turn, `OCCCNC1=Nc2ccccc2CC1` came in with an IC50 of more than 500 µM.

The subject of another data set is CHO-MG. The experiment in a line: Cellular uptake in CHO-MG cells at 25 uM. As to conditions: chinese hamster. Format: ADME, cell-based, Cricetulus griseus. The method, boiled down:
as §2
In turn, `NCCCCNCCCNC1=Nc2ccccc2CC1` came in with a Drug uptake of 2.2 nmol/mg.

Another data set has as its system CHO-MG. The experiment in a line: Selectivity for uptake in CHO cell line over CHO-MG cell line at 10 uM. To be noted: Cricetulus griseus. Format: functional, cell-based. Put shortly:
(§4)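 Ratio of intracellular conjugate level in CHO over CHO-MG cells. Both lines were exposed to conjugate 24 h after seeding at 2 × 10⁵ cells/mL, for 24 h with 2 mM aminoguanidine in the medium. Levels were measured by ion-pair HPLC of perchloric extracts and normalised to protein (nmol/mg).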
In the case of `NCCCCNCCCNC1=Nc2ccccc2CC1`, the Ratio was 6.9.

`CN(c1ccccc1)C1c2ccccc2N=C(NCCCCN)C1(C)C` (stereo not given): the Ratio was 1.1.

The test system of the next data set is L1210. The experiment in a line: Intracellular level of spermidine in L1210 cells in the absence of DFMO at 10 uM. To be noted: Mus musculus. The class given is functional, cell-based. Put shortly: as §1
`NCCCCNCCCNC1=Nc2ccccc2CC1` registered a Drug uptake of 14.5 nmol/mg.

The test system of a further data set is L1210. The experiment in a line: Intracellular level of conjugate in L1210 cells in the presence of DFMO at 10 uM. The class given is functional, cell-based. As to conditions: Mus musculus. The method, boiled down: as §1
On to `NCCCCNCCCNC1=Nc2ccccc2CC1`, for which the Drug uptake came to 8.2 nmol/mg.

System in another data set: not listed separately
The experiment in a line: Selectivity for uptake in CHO cell line over CHO-MG cell line at 25 uM.
Conditions: not given
Format: functional, Cricetulus griseus. Put shortly:
as §4
`NCCCCNCCCNC1=Nc2ccccc2CC1`: the Selectivity ratio is 7.

For another data set, the system named is CHO. The experiment in a line: Cellular uptake in CHO cells at 10 uM. To be noted: chinese hamster. The class given is ADME, cell-based, Cricetulus griseus. Put shortly:
as §2
`NCCCCNCCCNC1=Nc2ccccc2CC1`: the Drug uptake stood at 11 nmol/mg.

Consider `CN(c1ccccc1)C1c2ccccc2N=C(NCCCCN)C1(C)C` (stereo not given), for which the Drug uptake was 13 nmol/mg.

For a further data set, the system named is CHO. The experiment in a line: Cellular uptake in CHO cells at 25 uM. To be noted: chinese hamster. The class given is ADME, cell-based, Cricetulus griseus. The method, boiled down: as §2
As to `NCCCCNCCCNC1=Nc2ccccc2CC1`, the Drug uptake turned out to be 15.4 nmol/mg.

The next data set has as its system L1210. The experiment in a line: Intracellular level of spermine in L1210 cells in the absence of DFMO at 10 uM. The class given is functional, cell-based. To be noted: Mus musculus. The method, boiled down: as §1
In turn, `NCCCCNCCCNC1=Nc2ccccc2CC1` returned a Drug uptake of 7.1 nmol/mg.

The test system of a further data set is L1210. The experiment in a line: Inhibition of cell growth in L1210 cells in the presence of DFMO. The class given is functional, cell-based. To be noted: Mus musculus. The method, boiled down:
as §3
As for `NCCCCNCCCNC1=Nc2ccccc2CC1`, the pIC50 is less than 4.00.

For `CN(c1ccccc1)C1c2ccccc2N=C(NCCCCN)C1(C)C` (stereo not given), the pIC50 was 4.48.

The test system of the next data set is CHO. The experiment in a line: Inhibition of cell growth in CHO cells in the presence of DFMO. The class given is functional, cell-based. As to conditions: Cricetulus griseus. The method, boiled down: as §3
Turning to `CN(c1ccccc1)C1c2ccccc2N=C(NCCCCN)C1(C)C` (stereo not given), the pIC50 was less than 4.00.

A further data set concerns L1210. The experiment in a line: Intracellular level of spermine in L1210 cells in the presence of DFMO at 10 uM. The class given is functional, cell-based. As to conditions: Mus musculus. Put shortly: as §1
As to `NCCCCNCCCNC1=Nc2ccccc2CC1`, the Drug uptake was determined as 12.1 nmol/mg.
